Experiment [1] deals with T1, human intelectin-1 (hItln-1) (Homo sapiens, UniProt Q8WWA0). Nature of the experiment: Biolayer interferometry. The class given is binding. As to conditions: for ΔΔG relative free energy of binding compared to Galf: column Galf; for ΔΔG relative free energy of binding compared to Glycerol 1-phosphate: column Glycerol 1-phosphate; for ΔΔG relative free energy of binding compared to KDO: column KDO; for ΔΔG relative free energy of binding compared to KO: column KO.

Experiment [2] concerns the target T1, human intelectin-1 (hItln-1). Nature of the experiment: ELISA of hItln-1 binding to immobilized BSA-conjugated monosaccharides. Particulars: for Kd by ELISA: BSA-conjugated heptose sugars, single-site binding fit; for binding to hItln-1 by ELISA: saccharide conjugated in multiple copies to BSA and immobilized. The method in brief: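 Sugar–BSA conjugates were adsorbed in PBS (1.5 μM sugar), 1 h RT, then blocked with 5% BSA in HEPES-T for 2 h. Serially diluted Strep-hItln-1 in HEPES-T + BSA was bound 2 h RT. Detection used anti-Strep-tag HRP (1:10,000, 2 h RT), then TMB quenched with 2 M H2SO4, read at 450 nm. One-site binding fit gave Kd. Mean ± SEM, n = 2 technical replicates.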

The subject of experiment [3] is hItln-1. Particulars: cited from earlier work.
Setting [4] is: ΔΔG = 0.593 (kcal/mol) ln(IC50,row/IC50,column).

Like-named read-outs stand apart in the source and are kept apart here.

T1 sequence (Q8WWA0 19-313): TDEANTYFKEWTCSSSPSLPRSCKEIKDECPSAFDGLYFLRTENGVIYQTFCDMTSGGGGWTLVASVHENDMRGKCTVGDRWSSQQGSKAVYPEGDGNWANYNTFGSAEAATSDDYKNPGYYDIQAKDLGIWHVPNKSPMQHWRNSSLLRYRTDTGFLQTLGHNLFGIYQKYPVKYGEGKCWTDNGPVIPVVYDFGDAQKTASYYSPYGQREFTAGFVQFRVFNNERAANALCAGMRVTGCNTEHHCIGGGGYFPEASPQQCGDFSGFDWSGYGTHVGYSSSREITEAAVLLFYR

With `OC[C@@H](O)[C@H]1O[C@H](O)[C@@H](O)[C@@H](O)[C@@H]1O` [D,D-heptose, D-glycero-α-D-manno-heptose], in experiment [1] (setting [4]), the “ΔΔG relative free energy of binding compared to Galf” value (“ΔΔG relative free energy … to Galf” below) was determined as 0.8 kcal/mol, the “ΔΔG relative free energy of binding compared to Glycerol 1-phosphate” value is 0.7 kcal/mol, the “ΔΔG relative free energy of binding compared to KDO” value (shortened to “ΔΔG relative free energy … to KDO”) is given as 0.9 kcal/mol and the “ΔΔG relative free energy of binding compared to KO” value (“ΔΔG relative free energy … to KO” below) was 1.3 kcal/mol. Moreover, in experiment [2], the “Kd by ELISA” value was “could not be determined” and the “binding to hItln-1 by ELISA” value is recorded as “no measurable binding”.

Consider `OC[C@@H](O)[C@@H]1O[C@@H](O)[C@H](O)[C@H]1O` [Galf, β-D-galactofuranose], for which, in experiment [1] (setting [4]), the “ΔΔG relative free energy … to KDO” value was determined as 0.1 kcal/mol and the “ΔΔG relative free energy … to KO” value turned out to be 0.6 kcal/mol. In addition, in experiment [2], the “binding to hItln-1 by ELISA” value was “bound”.

Take `O=P(O)(O)OC[C@H](O)CO` [Glycerol 1-phosphate, D-glycerol 1-phosphate]: in experiment [1] (setting [4]), the “ΔΔG relative free energy … to Galf” value is 0.1 kcal/mol, the “ΔΔG relative free energy … to KDO” value is 0.2 kcal/mol and the “ΔΔG relative free energy … to KO” value amounted to 0.7 kcal/mol.

Take `C=CCO[C@@]1(C(=O)O)O[C@H]([C@H](O)CO)[C@H](O)[C@H](O)[C@@H]1O` [KO, prop-2-en-1-yl D-glycero-alpha-D-talo-oct-2-ulopyranosidonic acid]: the IC50 in experiment [1] stood at 700 µM. In experiment [1] (setting [4]), the “ΔΔG relative free energy … to Galf” value is -0.6 kcal/mol. The “binding to hItln-1 by ELISA” value in experiment [2] is “bound”.

Take `OC[C@H](O)[C@H]1O[C@H](O)[C@@H](O)[C@@H](O)[C@@H]1O` [L,D-heptose, L-glycero-α-D-manno-heptose]: the “IC50 value higher than that of allyl-KO” value in experiment [1] (ratio of IC50 values) was 80 fold. Besides, the “ΔΔG relative free energy of binding compared to D,D-heptose” value in experiment [1] (ΔΔG = 0.593 (kcal/mol) ln(IC50,row/IC50,column), column D,D-heptose) turned out to be 1.2 kcal/mol. In experiment [1] (setting [4]), the “ΔΔG relative free energy … to Galf” value worked out at 2.0 kcal/mol, the “ΔΔG relative free energy of binding compared to Glycerol 1-phosphate” value was 1.9 kcal/mol, the “ΔΔG relative free energy … to KDO” value came to 2.0 kcal/mol and the “ΔΔG relative free energy … to KO” value came to 2.4 kcal/mol. Besides, in experiment [2], the “Kd by ELISA” value was “could not be determined” and the “binding to hItln-1 by ELISA” value was “no measurable binding”.

Consider `CC(=O)N[C@H]1[C@H]([C@H](O)[C@H](O)CO)OC(O)(C(=O)O)C[C@@H]1O` (stereo partly shown) [sialic acid, N-acetyl neuraminic acid], for which the “binding to hItln-1” value is “not a ligand” in experiment [3] and “does not bind” in experiment [3] (listed as N-acetyl neuraminic acid).

Values taken from paper PMC7392083 (Journal of the American Chemical Society, 2020).
